Converted amounts (≈) assume the structure as drawn. The source made the active and inactive calls. No cut-off for these calls is given here.
Assays:
[1] = target: T1, Transient receptor potential cation channel subfamily V member 1 (Homo sapiens, UniProt Q8NER1); experiment: Antagonist activity at TRPV1 expressed in HEK293 cells assessed as inhibition of capsaicin-induced activation by FLIPR assay; type: functional, cell-based
Procedure, shortened: (§1)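 FLIPR calcium-flux run at 37 °C in a HEK293 line stably transfected with TRPV1. Channel activated by capsaicin or by PMA, and the IC50 is taken against each agonist. Compounds dissolved in DMSO, with DMSO alone as the vehicle control.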

[2] = AUC (0 to 6 hrs) in rat at 10 mg/kg, po; type: ADME, organism-based; design: time < 6 hr, dose 10 mg/kg, route oral; conditions: plasma
Procedure, shortened: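 Rat pharmacokinetics: oral dosing at 10 mpk in 20% HPBCD vehicle; AUC taken over 0–6 h.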

[3] = target: T1, Transient receptor potential cation channel subfamily V member 1; experiment: Antagonist activity at TRPV1 expressed in HEK293 cells assessed as inhibition of PMA-induced activation by FLIPR assay; type: functional, cell-based; procedure, shortened: as §1
[4] = target: T1, Transient receptor potential cation channel subfamily V member 1; experiment: Antagonist activity at TRPV1 expressed in HEK293 cells assessed as inhibition of capsaicin-induced activation at 10 uM by FLIPR assay; type: functional, cell-based; design: scale not given: the % may be the effect or the level left
Procedure, shortened: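 TRPV1 FLIPR run at 37 °C in stably transfected HEK293 cells, capsaicin-activated. Percent inhibition measured with test compound at a single concentration of 10 µM, from DMSO solution, with a DMSO vehicle control.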

[5] = Stability in pH 7.4 buffer assessed as formation of 1-(tert-butoxycarbonyl)-3-(phenyl(phenylamino)methyl)azetidine-3-carboxylic acid after 2 hrs; type: physicochemical; conditions: pH 7.4, 2 h
Procedure, shortened: (§2)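 Compound held in pH 7.4 buffer spiked with 0.1 M NaSMe and methylamine to mimic plasma nucleophiles. Followed by LC–MS for up to 24 h, tracking loss of parent and appearance of the ring-opened amino acid.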

[6] = Aqueous solubility of the compound; type: physicochemical; conditions: buffer
[7] = Stability in pH 7.4 buffer after 24 hrs; type: physicochemical; conditions: pH 7.4, 24 h; procedure, shortened: as §2
[8] = Half life in iv dosed rat; type: ADME, organism-based; conditions: in vivo
Procedure, shortened: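 Rat dosed intravenously as an add-on to the oral PK study (10 mpk oral in 20% HPBCD); terminal half-life from the iv arm.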

[9] = Oral bioavailability in rat at 10 mg/kg; type: ADME, organism-based; conditions: in vivo

T1 sequence (Q8NER1 whole entry): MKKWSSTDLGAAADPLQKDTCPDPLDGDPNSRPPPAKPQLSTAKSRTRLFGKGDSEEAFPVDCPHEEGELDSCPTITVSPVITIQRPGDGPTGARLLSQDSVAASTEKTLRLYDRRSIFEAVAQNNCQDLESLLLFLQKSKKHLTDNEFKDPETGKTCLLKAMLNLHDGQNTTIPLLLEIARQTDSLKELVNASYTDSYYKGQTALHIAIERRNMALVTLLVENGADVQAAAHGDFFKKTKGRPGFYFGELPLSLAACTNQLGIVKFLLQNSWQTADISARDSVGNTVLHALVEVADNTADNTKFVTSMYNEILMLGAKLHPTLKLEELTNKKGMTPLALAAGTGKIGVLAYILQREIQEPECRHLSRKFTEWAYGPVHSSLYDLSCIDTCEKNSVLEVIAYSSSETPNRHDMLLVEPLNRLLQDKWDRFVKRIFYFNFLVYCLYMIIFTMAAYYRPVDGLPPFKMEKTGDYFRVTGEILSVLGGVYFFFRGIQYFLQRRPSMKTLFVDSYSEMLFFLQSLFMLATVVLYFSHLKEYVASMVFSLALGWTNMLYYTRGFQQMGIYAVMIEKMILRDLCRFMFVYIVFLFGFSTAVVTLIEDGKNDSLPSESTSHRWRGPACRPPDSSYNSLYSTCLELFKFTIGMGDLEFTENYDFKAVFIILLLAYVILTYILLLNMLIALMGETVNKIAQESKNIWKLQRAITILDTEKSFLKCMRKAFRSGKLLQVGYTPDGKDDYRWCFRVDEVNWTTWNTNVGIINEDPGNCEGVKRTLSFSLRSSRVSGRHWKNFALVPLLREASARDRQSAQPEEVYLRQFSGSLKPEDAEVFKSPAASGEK

Row | SMILES | IC50 [1] | AUC(0-t) at 6 h [2] | IC50 [3] | other results
1 | O=C(Nc1ccc(C(F)(F)F)cc1)N1CCC2(CC1)C(=O)N(c1ccccc1)C2c1ccccc1 (racemic) | 85 nM | 1660 ng·h/mL | 103 nM | –
2 | CC(C)c1ccc(NC(=O)N2CCC3(CC2)C(=O)N(c2ccccc2)[C@H]3c2ccccc2)cc1 | 81 nM | 19 ng·h/mL | 43 nM | –
3 | O=C(Nc1ccc(C(F)(F)F)cc1)N1CCC2(CC1)C(=O)N(c1ccccn1)[C@@H]2c1ccccc1 | – | – | – | Activity [4]: 83%
4 | O=C(Nc1ccc(C(F)(F)F)cn1)N1CCC2(CC1)C(=O)N(c1ccccc1)C2c1ccccc1 (racemic) | 205 nM | – | 318 nM | –
5 | CC(C)c1ccc(NC(=O)N2CCC3(CC2)C(=O)N(c2ccccc2)C3c2ccccc2)cc1 (centres undefined) | 101 nM | 44 ng·h/mL | 113 nM | –
6 | CC(C)(C)c1ccc(NC(=O)N2CCC3(CC2)C(=O)N(c2ccccc2)[C@@H]3c2ccccc2)cc1 | – | – | – | Activity [4]: 8.5%
7 | CC(C)(C)[C@H]1CC[C@H](NC(=O)N2CCC3(CC2)C(=O)N(c2ccccc2)[C@H]3c2ccccc2)CC1 | 49 nM | – | 32 nM | –
8 | CC(C)(c1ccccc1)c1ccc(NC(=O)N2CCC3(CC2)C(=O)N(c2ccccc2)[C@H]3c2ccccc2)cc1 | 226 nM | – | – | –
9 | CC(C)(C)c1ccc(NC(=O)N2CCC3(CC2)CN(c2ccccc2)C3=O)cc1 | 80 nM | – | 59 nM | –
10 | CC(C)(C)[C@H]1CC[C@@H](NC(=O)N2CCC3(CC2)C(=O)N(c2ccccc2)[C@H]3c2ccccc2)CC1 | 528 nM | – | 232 nM | –
11 | CC(C)c1ccc(NC(=O)N2CCC3(CC2)C(=O)N(c2ccccc2)[C@@H]3c2ccccc2)cc1 | – | – | – | Activity [4]: inactive
12 | CC(C)(C)OC(=O)N1CC2(C1)C(=O)N(c1ccccc1)C2c1ccccc1 (centres undefined) | – | – | – | Stability [5]: Unstable
13 | CC(C)(C)c1ccc(NC(=O)N2CCC3(CC2)C(=O)N(c2ccccc2)[C@H]3c2ccccc2)cc1 | 9.4 nM | 49 ng·h/mL | 12 nM | solubility [6]: 0.094 µM (≈ 0.044 µg/mL)
14 | CC(C)(C)c1ccc(NC(=O)N2CCC3(CC2)CN(c2ccccc2-c2ccccc2)C3=O)cc1 | – | – | – | Activity [4]: 73%
15 | CC(C)(C)OC(=O)N1CCC2(CC1)C(=O)N(c1ccccc1)C2c1ccccc1 (centres undefined) | – | – | – | Stability [7]: Stable
16 | O=C(Nc1ccc(C(F)(F)F)cc1)N1CCC2(CC1)C(=O)N(c1ccccn1)[C@H]2c1ccccc1 | 13 nM | 2500 ng·h/mL | 8.5 nM | half-life [8]: 2.5 h; solubility [6]: 0.3 µM (≈ 0.144 µg/mL); bioavailability [9]: 45%
